Converted amounts (≈) assume the structure as drawn. The source made the active and inactive calls. No cut-off for these calls is given here.
Assays:
[1] = system: Brain; test: Dose normalized AUC (0 to 7 hrs) in Han-Wistar SOA rat model brain at 2 mg/kg administered via oral gavage by UPLC/MS/MS analysis; assay type: ADME, organism-based; settings: in vivo
In short: (§1)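 Male Han-Wistar rats were given 2 mg/kg by oral gavage as a suspension in DMSO:1% methylcellulose (1:99). Blood (cardiac puncture, EDTA-K2, under isoflurane) and brains were collected at 0.25–7 h. Brain was homogenised in 3-fold PBS, samples were protein-precipitated and quantified by UPLC/MS/MS.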

[2] = Unbound brain-to-blood concentration ratio in Han-Wistar SOA rat model at 2 mg/kg administered via oral gavage by UPLC/MS/MS analysis; assay type: ADME, organism-based; settings: read-out: K(p,uu,brain)
In short: (§2)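 Male Han-Wistar rats given a single 2 mg/kg oral gavage as a suspension in DMSO:1% methylcellulose (1:99). Blood was taken by cardiac puncture under isoflurane at 0.25–7 h, diluted 1:3 with water, and brains were homogenized in 3-fold PBS. Samples were extracted by acetonitrile protein precipitation and quantified by UPLC/MS/MS. Kp = brain DNAUC0-7h/blood DNAUC0-7h; Kp,uu = Kp×Fu,br/Fu,bl.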

[3] = Passive permeability in MDCK2-MDR1 cells transduced with BacMam2-BCRP at 3 uM after 90 mins by Transwell assay; assay type: ADME, cell-based, Canis lupus familiaris, MDCK-MDR1; settings: dog; read-out: permeability
In short: (§3)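 MDCKII-MDR1 cells transduced with BacMam2-BCRP and grown in Transwells. Compound at 3 μM, in duplicate, was incubated 90 min A→B (and B→A) with and without GF120918 (5 μM, dual P-gp/BCRP inhibitor). Passive permeability (Pexact, nm/s) was calculated by an equation from earlier work. The permeability ratio is A→B permeability with GF120918 over A→B permeability without it.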

[4] = Ratio of passive permeability in presence of dual P-gp/BCRP inhibitor GF120918 to absence of GF120918 in MDCK2-MDR1 cells transduced with BacMam2-BCRP at 3 uM after 90 mins by Transwell assay; assay type: ADME, cell-based, Canis lupus familiaris; settings: dog, mdck2-mdr1, 1.5 h; in short: as §3
[5] = Solubility of compound in fasted state simulated intestinal fluid measured after 4 hrs; assay type: physicochemical
In short: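 Solubility in FaSSIF, read after 4 h incubation.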

[6] = Ratio of brain dose normalized AUC (0 to 7 hrs) to […] dose normalized AUC (0 to 7 hrs), Kp of the compound in Han-Wistar SOA rat model at 2 mg/kg administered via oral gavage by UPLC/MS/MS analysis; assay type: ADME, organism-based; in short: as §2
[7] = Fraction unbound in Han-Wistar SOA rat model brain at 2 mg/kg administered via oral gavage by UPLC/MS/MS analysis; assay type: ADME, organism-based
[8] = molecular target: T1, C-X-C chemokine receptor type 2 (Homo sapiens, UniProt P25025); test: Antagonist activity at CXCR2 in human whole blood assessed as inhibition of GROalpha-stimulated CD11b upregulation preincubated for 15 mins followed by GROalpha stimulation measured after 15 mins by FITC-staining based FACS analysis
T1 sequence (P25025 whole entry): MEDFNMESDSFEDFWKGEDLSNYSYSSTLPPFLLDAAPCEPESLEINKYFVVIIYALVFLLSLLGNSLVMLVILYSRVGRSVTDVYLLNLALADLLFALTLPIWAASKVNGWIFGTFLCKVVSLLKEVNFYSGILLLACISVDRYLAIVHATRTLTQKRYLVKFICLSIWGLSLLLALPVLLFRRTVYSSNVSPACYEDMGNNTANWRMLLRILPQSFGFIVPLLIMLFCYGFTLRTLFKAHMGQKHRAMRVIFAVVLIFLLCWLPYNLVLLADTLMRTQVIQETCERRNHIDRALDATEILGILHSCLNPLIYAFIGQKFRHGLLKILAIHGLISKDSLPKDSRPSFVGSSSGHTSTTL

[9] = system: Blood; test: Dose normalized AUC (0 to 7 hrs) in Han-Wistar SOA rat model blood at 2 mg/kg administered via oral gavage by UPLC/MS/MS analysis; assay type: ADME, organism-based; settings: in vivo; in short: as §1
[10] = Fraction unbound in Han-Wistar SOA rat model blood at 2 mg/kg administered via oral gavage by UPLC/MS/MS analysis; assay type: ADME, organism-based
[11] = molecular target: T1, C-X-C chemokine receptor type 2; test: Antagonist activity at TEV protease cleavage site linked GAL4-VP16-fused recombinant human CXCR2 expressed in cells assessed as inhibition of […] human CXCL1-stimulated beta-arrestin recruitment by CCF4-AM-fluorescence based FRET assay; assay type: cell-based; settings: read-out: pIC50 (converted)
In short: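 Stable cell line expressing recombinant human CXCR2 linked to a TEV site and Gal4-VP16. Cells were starved 24 h at 37 °C, 5% CO2, then resuspended at ~200,000 cells/mL. They were given compound in DMSO (concentration-response), stimulated with 80 nM hCXCL1 and incubated overnight at 37 °C. CCF4-AM substrate was then added for 2 h at RT in the dark.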

[12] = Efflux ratio of passive permeability in MDCK2-MDR1 cells transduced with BacMam2-BCRP at 3 uM after 90 mins by Transwell assay; assay type: ADME, cell-based, Canis lupus familiaris, MDCK-MDR1; settings: dog
In short: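 MDCKII-MDR1 cells transduced with BacMam2-BCRP in Transwells. Compound at 3 μM was measured in duplicate, A→B and B→A, after 90 min, with and without 5 μM GF120918. ER = B→A/A→B permeability without inhibitor. System qualified with amprenavir and dantrolene ERs.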

[13] = molecular target: C-X-C chemokine receptor type 2 (Mus musculus) (UniProt P35343); test: Antagonist activity at CXCR2 in C57 mouse whole blood assessed as inhibition of GROalpha-stimulated CD11b upregulation at 10 uM preincubated for 2 hr followed by GROalpha stimulation measured after 10 mins by FITC-staining based FACS analysis
Sequence of C-X-C chemokine receptor type 2 (Mus musculus) (P35343 whole entry): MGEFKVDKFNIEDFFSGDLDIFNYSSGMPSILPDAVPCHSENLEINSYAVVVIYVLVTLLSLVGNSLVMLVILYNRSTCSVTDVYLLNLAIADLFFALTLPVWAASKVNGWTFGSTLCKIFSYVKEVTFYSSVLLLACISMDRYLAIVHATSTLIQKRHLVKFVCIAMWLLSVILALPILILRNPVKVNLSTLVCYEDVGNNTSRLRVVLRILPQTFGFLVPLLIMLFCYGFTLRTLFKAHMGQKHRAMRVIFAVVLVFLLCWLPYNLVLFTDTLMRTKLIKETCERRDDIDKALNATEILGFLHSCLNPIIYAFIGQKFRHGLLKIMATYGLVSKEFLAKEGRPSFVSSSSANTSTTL

[14] = molecular target: C-X-C chemokine receptor type 2 (Mus musculus, UniProt P35343); test: Antagonist activity at CXCR2 in C57 mouse whole blood assessed as inhibition of GROalpha-stimulated CD11b upregulation preincubated for 2 hr followed by GROalpha stimulation measured after 10 mins by FITC-staining based FACS analysis
Sequence of C-X-C chemokine receptor type 2 (Mus musculus, UniProt P35343) (P35343 whole entry): as above

| SMILES | AUC/dose [1] | Kp uu [2] | Papp at 1.5 h, 3 µM [3] | Ratio [4] | solubility at 4 h [5] | Kp [6] | fraction unbound [7] | IC50 [8] | AUC/dose [9] | fraction unbound [10] | IC50 [11] | efflux ratio at 1.5 h, 3 µM [12] | inhibition [13] | IC50 [14] |
| --- | --- | --- | --- | --- | --- | --- | --- | --- | --- | --- | --- | --- | --- | --- |
| CC1=CCC[C@H]1NC(=O)Nc1ccc(Cl)c(S(=O)(=O)[C@]2(C)CCOC2)c1O | 60.5 ng·h/g/mg/kg | 0.23 | 25.2 ×10⁻⁶ cm/s | 2.4 | 20.5 µg/mL (≈ 49.4 µM) | 0.08 | 0.106 | 158 nM | 788 ng·h/mL/mg/kg | 0.036 | – | – | – | – |
| CC1=CCC[C@H]1NC(=O)Nc1ccc(Cl)c(S(=O)(=O)[C@H]2C[C@H](N(C)C)C2)c1O | 161 ng·h/g/mg/kg | – | 20.3 ×10⁻⁶ cm/s | 3.4 | 387 µg/mL (≈ 905 µM) | 0.06 | 0.137 | 126 nM | 2580 ng·h/mL/mg/kg | 0.05 | – | – | – | – |
| CC1=CCC[C@H]1NC(=O)Nc1ccc(C#N)c(S(=O)(=O)C(C)(C)CC(F)(F)F)c1O | – | – | 3 ×10⁻⁶ cm/s | 4.3 | 408 µg/mL (≈ 916 µM) | – | – | 1000 nM | – | – | 0.158 nM | – | – | – |
| CC1=CCC[C@H]1NC(=O)Nc1ccc(C#N)c(S(=O)(=O)C(C)(C)C)c1O | 73 ng·h/g/mg/kg | – | 9 ×10⁻⁶ cm/s | 4 | 686 µg/mL (≈ 1820 µM) | 0.03 | 0.116 | 158 nM | 2575 ng·h/mL/mg/kg | 0.034 | – | – | – | – |
| CC1=CCC[C@H]1NC(=O)Nc1ccc(Cl)c(S(=O)(=O)C(C)(F)F)c1O | 243 ng·h/g/mg/kg | – | 34.8 ×10⁻⁶ cm/s | 2.4 | 50.8 µg/mL (≈ 129 µM) | 0.06 | 0.051 | 631 nM | 4331 ng·h/mL/mg/kg | 0.0065 | – | – | – | – |
| CC1=CCC[C@H]1NC(=O)Nc1ccc(Cl)c(S(=O)(=O)C(C)(C)[C@@H]2CCOC2)c1O | – | – | 12.7 ×10⁻⁶ cm/s | 4.5 | 24.6 µg/mL (≈ 55.5 µM) | – | – | – | – | – | 1.26 nM | – | – | – |
| CCC1(S(=O)(=O)c2c(Cl)ccc(NC(=O)N[C@@H]3CCC=C3C)c2O)CCOCC1 | – | – | 32.4 ×10⁻⁶ cm/s | – | 16 µg/mL (≈ 36.1 µM) | – | – | 398 nM | – | – | 0.316 nM | 3.2 | – | – |
| CC1=CCC[C@H]1NC(=O)Nc1ccc(Cl)c(S(=O)(=O)[C@H]2C[C@H](N3CCCC3)C2)c1O | 296 ng·h/g/mg/kg | – | 20.5 ×10⁻⁶ cm/s | 2.8 | 758 µg/mL (≈ 1670 µM) | 0.03 | 0.114 | 100 nM | 11721 ng·h/mL/mg/kg | 0.0065 | – | – | – | – |
| CC1=CCC[C@H]1NC(=O)Nc1ccc(Cl)c(S(=O)(=O)C2CCCOC2)c1O (stereo partly drawn) | – | – | 26.3 ×10⁻⁶ cm/s | – | 13.7 µg/mL (≈ 33 µM) | – | – | 251 nM | – | – | 1.58 nM | 9.6 | – | – |
| CC1=CCC[C@H]1NC(=O)Nc1ccc(Cl)c(S(=O)(=O)C(C)(C)C)c1O | – | – | 36.4 ×10⁻⁶ cm/s | 1.5 | 1.2 µg/mL (≈ 3.1 µM) | – | – | 316 nM | – | – | 1 nM | – | – | – |
| CC1=CCC[C@H]1NC(=O)Nc1ccc(Cl)c(S(=O)(=O)C2(CF)CCOCC2)c1O | – | – | 21.8 ×10⁻⁶ cm/s | – | 14.9 µg/mL (≈ 33.3 µM) | – | – | 251 nM | – | – | 1.26 nM | 18.7 | – | – |
| CC1=CCC[C@H]1NC(=O)Nc1ccc(Cl)c(S(=O)(=O)C(C)(C)[C@H]2CCOC2)c1O | 13.4 ng·h/g/mg/kg | 0.42 | 33.1 ×10⁻⁶ cm/s | – | 25.2 µg/mL (≈ 56.9 µM) | 0.21 | 0.033 | 316 nM | 63.8 ng·h/mL/mg/kg | 0.016 | 1.58 nM | 2.2 | – | – |
| CC[C@@H](Nc1c(Nc2cccc(C(=O)N(C)C)c2O)c(=O)c1=O)c1ccc(C)o1 [NAVARIXIN ANHYDROUS] | – | – | – | – | – | – | – | – | – | – | – | – | Active | 8.1 nM |
| CC1=CCC[C@H]1NC(=O)Nc1ccc(Cl)c(S(=O)(=O)C(C)(C)C2CCOCC2)c1O | – | – | 30.3 ×10⁻⁶ cm/s | – | 1.4 µg/mL (≈ 3.06 µM) | – | – | 398 nM | – | – | 0.501 nM | 3.9 | – | – |
| CC1=CCC[C@H]1NC(=O)Nc1ccc(Cl)c(S(=O)(=O)C2(C)CCOCC2)c1O | – | – | 53.2 ×10⁻⁶ cm/s | – | 6.1 µg/mL (≈ 14.2 µM) | – | – | 200 nM | – | – | 0.501 nM | 3.4 | – | – |
| CC1=CCC[C@H]1NC(=O)Nc1ccc(Cl)c(S(=O)(=O)C(F)(F)CN(C)C)c1O | – | – | 26.6 ×10⁻⁶ cm/s | – | 128 µg/mL (≈ 293 µM) | – | – | 631 nM | – | – | 2 nM | 12.6 | – | – |
| CC1=CCC[C@H]1NC(=O)Nc1ccc(Cl)c(S(=O)(=O)C(C)(C)C(F)(F)F)c1O | 107 ng·h/g/mg/kg | 0.59 | 33.9 ×10⁻⁶ cm/s | 1.6 | 3.4 µg/mL (≈ 7.71 µM) | 0.2 | 0.021 | – | 535 ng·h/mL/mg/kg | 0.007 | 0.501 nM | – | – | – |

— ChEMBL document CHEMBL4033786, “Discovery of Novel 1-Cyclopentenyl-3-phenylureas as Selective, Brain Penetrant, and Orally Bioavailable CXCR2 Antagonists” (J Med Chem, 2018)
